Reference: ChEMBL document CHEMBL1255444, “In vitro antibacterial activities of JNJ-Q2, a new broad-spectrum fluoroquinolone” (Antimicrob Agents Chemother, 2010)
≈ marks a conversion by molar mass, not a printed value.

Key:
Format in all cases: functional
Streptococcus pneumoniae [1] = assay: Antibacterial activity against Streptococcus pneumoniae isolate OC5462 assessed as log reduction in bacterial growth at 2 times MIC measured at 6 hrs by time-kill assay
Procedure, shortened: (§1)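 Drug was diluted from 50× stocks made in water or acidified water. Samples were taken at 6 and 24 h and serially diluted onto TSA-5% sheep blood plates. Plates were incubated 20–24 h at 37°C in 5% CO2 before counting CFU. Log10 titer change is given relative to the starting inoculum.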

Providencia stuartii = assay: Ratio of Levofloxacin MIC90 to compound MIC90 for Providencia stuartii
Staphylococcus aureus [2] = assay: Antibacterial activity against methicillin-resistant Staphylococcus aureus isolate OC8530 harboring gyrA S84L and parC I143V mutant gene assessed as log reduction in bacterial growth at 2 times MIC measured at 24 hrs by time-kill assay
Procedure, shortened: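 Time-kill in cation-adjusted Mueller-Hinton broth. […] Samples were taken up to 24 h, serially diluted onto TSA and counted after 20–24 h at 37°C. Result is log10 decrease at 24 h from the starting inoculum; detection limit 100 CFU.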

Streptococcus pneumoniae [3] = assay: Antibacterial activity against Streptococcus pneumoniae isolate OC5462 assessed as log reduction in bacterial growth at 2 times MIC measured at 24 hrs by time-kill assay; procedure, shortened: as §1
[4] = test system: Staphylococcus epidermidis; assay: Antibacterial activity against methicillin-resistant Staphylococcus epidermidis by broth microdilution method
Staphylococcus aureus [5] = assay: Antibacterial activity against methicillin-resistant Staphylococcus aureus isolate OC2838 assessed as log reduction in bacterial growth at 2 times MIC measured at 24 hrs by time-kill assay
Procedure, shortened: (§2)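 Overnight MRSA cultures were diluted into fresh cation-adjusted Mueller-Hinton broth to about 5 × 10^6 CFU/ml. […] Samples were plated serially diluted on trypticase soy agar, and CFU were counted after 20-24 h at 37°C. Value is the log10 decrease at 24 h from the starting inoculum; detection limit 100 CFU.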

Staphylococcus aureus [6] = assay: Antibacterial activity against methicillin-resistant Staphylococcus aureus isolate OC11223 by broth microdilution method
Procedure, shortened: (§3)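 CLSI M07-A7 broth microdilution MIC. Medium was cation-adjusted Mueller-Hinton broth. For S. pneumoniae it was Mueller-Hinton supplemented with 5% lysed horse blood. CLSI quality-control strains were included as appropriate.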

Streptococcus pneumoniae [7] = assay: Antibacterial activity against Streptococcus pneumoniae isolate OC7368 by broth microdilution method; procedure, shortened: as §3
Streptococcus pneumoniae [8] = assay: Antibacterial activity against Streptococcus pneumoniae isolate OC7376 assessed as log reduction in bacterial growth at 2 times MIC measured at 24 hrs by time-kill assay; procedure, shortened: as §1
Streptococcus pneumoniae [9] = assay: Antibacterial activity against Streptococcus pneumoniae isolate OC7376 assessed as log reduction in bacterial growth at 2 times MIC measured at 6 hrs by time-kill assay; procedure, shortened: as §1
Staphylococcus aureus [10] = assay: Antibacterial activity against methicillin-resistant Staphylococcus aureus isolate OC12501 assessed as log reduction in bacterial growth at 4 times MIC measured at 24 hrs by time-kill assay; procedure, shortened: as §2
Streptococcus pneumoniae [11] = assay: Antibacterial activity against Streptococcus pneumoniae isolate OC5462 assessed as log reduction in bacterial growth at 4 times MIC measured at 6 hrs by time-kill assay; procedure, shortened: as §1
Streptococcus pneumoniae [12] = assay: Antibacterial activity against Streptococcus pneumoniae OC6755 harboring gyrA S81F and parC S79Y mutant gene by agar dilution method
Procedure, shortened: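 MICs for the resistance-selection studies were determined by CLSI agar dilution on Mueller-Hinton medium. For S. pneumoniae the medium was supplemented with 5% lysed horse blood. For MRSA fluctuation-assay strains an arithmetic agar dilution scheme was used for a more precise MIC.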

Enterococcus faecium = assay: Antibacterial activity against Enterococcus faecium by broth microdilution method
Procedure, shortened: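 MICs by CLSI M07-A7 broth microdilution in cation-adjusted Mueller-Hinton medium. For S. pneumoniae the medium was supplemented with 5% lysed horse blood. CLSI quality control strains were run alongside as appropriate.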

Staphylococcus aureus [13] = assay: Antibacterial activity against methicillin-resistant Staphylococcus aureus isolate OC2838 assessed as log reduction in bacterial growth at 4 times MIC measured at 24 hrs by time-kill assay; procedure, shortened: as §2
Streptococcus pneumoniae [14] = assay: Antibacterial activity against Streptococcus pneumoniae isolate OC7348 assessed as log reduction in bacterial growth at 4 times MIC measured at 24 hrs by time-kill assay; procedure, shortened: as §1

Work on `COc1c(N2CCC/C(=C(\F)CN)C2)c(F)cc2c(=O)c(C(=O)O)cn(C3CC3)c12` [ACORAFLOXACIN] yielded a deltalog10CFU/ml (Streptococcus pneumoniae [1]) of 3.2, a Ratio (Providencia stuartii) of 16 and a deltalog10CFU/ml (Staphylococcus aureus [2]) of 6.3. It also gave a deltalog10CFU/ml (Streptococcus pneumoniae [3]) of 3.3, an MIC50 [4] of 0.12 µg/mL (≈ 0.286 µM) and an MIC90 [4] of 0.25 µg/mL (≈ 0.596 µM). It also gave a deltalog10CFU/ml (Staphylococcus aureus [5]) of 4.1, an MIC (Staphylococcus aureus [6]) of 0.008 µg/mL (≈ 0.0191 µM) and an MIC (Streptococcus pneumoniae [7]) of 0.12 µg/mL (≈ 0.286 µM). The deltalog10CFU/ml (Streptococcus pneumoniae [8]) was 6.8, the deltalog10CFU/ml (Streptococcus pneumoniae [9]) was 4.4 and the deltalog10CFU/ml (Staphylococcus aureus [10]) was 6.2. It also gave a deltalog10CFU/ml (Streptococcus pneumoniae [11]) of 3.4, an MIC (Streptococcus pneumoniae [12]) of 0.12 µg/mL (≈ 0.286 µM) and an MIC50 (Enterococcus faecium) of 0.5 µg/mL (≈ 1.19 µM). The MIC90 (Enterococcus faecium) was 4 µg/mL (≈ 9.54 µM), the deltalog10CFU/ml (Staphylococcus aureus [13]) was 4.5 and the deltalog10CFU/ml (Streptococcus pneumoniae [14]) was 6.5.
